ChEMBL document CHEMBL4052657, “Design, synthesis and biological evaluation of sulfonamide-substituted diphenylpyrimidine derivatives (Sul-DPPYs) as potent focal adhesion kinase (FAK) inhibitors with antitumor activity” (Bioorg Med Chem, 2017)

What was measured:
[1] = test system: ASPC1; experiment: Antiproliferative activity against human AsPC1 cells after 72 hrs by CCK8 assay; conditions: ASPC1, 72 h
[2] = test system: BXPC-3; experiment: Antiproliferative activity against human BxPC3 cells after 72 hrs by CCK8 assay; conditions: BXPC-3, 72 h
[3] = test system: Ramos; experiment: Antiproliferative activity against human Ramos cells after 72 hrs by CCK8 assay; format: functional, cell-based
Procedure, shortened: (§1)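 Cells in RPMI-1640 with 10% FBS and 1% penicillin-streptomycin, 37 °C, 5% CO2. Seeded at 3,000 to 5,000 cells/well and grown one day, then exposed to compound for 72 h at 1.25 to 40 µmol/L, five replicates per concentration. CCK-8 read-out is absorbance at 450 nm. Dose-response curves used five concentrations. IC50 is the mean of at least three separate experiments.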

[4] = test system: NCI-H1975; experiment: Antiproliferative activity against gefitinib-resistant human NCI-H1975 cells harboring FAK after 72 hrs by CCK8 assay; format: functional, cell-based; conditions: NCI-H1975, 72 h; procedure, shortened: as §1
[5] = test system: PANC-1; experiment: Antiproliferative activity against human PANC1 cells after 72 hrs by CCK8 assay; conditions: PANC-1, 72 h
[6] = test system: L02; experiment: Antiproliferative activity against human LO2 cells after 72 hrs by CCK8 assay; conditions: L02, 72 h
[7] = test system: PANC-1; experiment: Antiproliferative activity against human PANC1 cells assessed as cell viability at 0.5 uM after 48 hrs by CCK8 assay (reference value: 99%); format: functional; conditions: PANC-1, 48 h, read-out: Activity
[8] = test system: PANC-1; experiment: Antiproliferative activity against human PANC1 cells assessed as cell viability at 8 uM after 48 hrs by CCK8 assay (reference value: 99%); format: functional; conditions: PANC-1, 48 h, read-out: Activity
[9] = test system: ASPC1; experiment: Induction of apoptosis in human AsPC1 cells assessed as early apoptotic cells at 5 uM after 72 hrs by Annexin-V-FITC/propidium iodide staining based flow cytometry relative to control; format: functional
Procedure, shortened: (§2)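 AsPC-1 cells at 2 to 5 ×10⁵ cells/well were treated for 72 h with DMSO solvent control or compound at 1, 5 or 10 µM in medium with 5% FBS. Cells were then […], stained with annexin V-FITC/propidium iodide and analysed by flow cytometry.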

[10] = test system: ASPC1; experiment: Induction of apoptosis in human AsPC1 cells assessed as viable cells at 1 uM after 72 hrs by Annexin-V-FITC/propidium iodide staining based flow cytometry relative to control; format: functional; conditions: ASPC1, 72 h, read-out: Activity; procedure, shortened: as §2
[11] = test system: PANC-1; experiment: Antiproliferative activity against human PANC1 cells assessed as cell viability at 2 uM after 72 hrs by CCK8 assay (reference value: 97.5%); format: functional; conditions: PANC-1, 72 h, read-out: Activity
[12] = test system: ASPC1; experiment: Induction of apoptosis in human AsPC1 cells assessed as late apoptotic cells at 5 uM after 72 hrs by Annexin-V-FITC/propidium iodide staining based flow cytometry relative to control; format: functional; procedure, shortened: as §2
[13] = test system: ASPC1; experiment: Induction of apoptosis in human AsPC1 cells assessed as late apoptotic cells at 1 uM after 72 hrs by Annexin-V-FITC/propidium iodide staining based flow cytometry relative to control; format: functional; procedure, shortened: as §2
[14] = test system: ASPC1; experiment: Induction of apoptosis in human AsPC1 cells assessed as necrotic cells at 10 uM after 72 hrs by Annexin-V-FITC/propidium iodide staining based flow cytometry relative to control; format: functional; procedure, shortened: as §2
[15] = test system: ASPC1; experiment: Antiproliferative activity against human AsPC1 cells assessed as cell viability at 1.25 uM after 24 hrs by CCK8 assay relative to control; format: functional; conditions: ASPC1, 24 h, read-out: Activity
[16] = test system: PANC-1; experiment: Antiproliferative activity against human PANC1 cells assessed as cell viability at 2 uM after 48 hrs by CCK8 assay (reference value: 99%); format: functional; conditions: PANC-1, 48 h, read-out: Activity
[17] = test system: ASPC1; experiment: Antiproliferative activity against human AsPC1 cells assessed as cell viability at 10 uM after 24 hrs by CCK8 assay relative to control; format: functional; conditions: ASPC1, 24 h, read-out: Activity
[18] = test system: ASPC1; experiment: Antiproliferative activity against human AsPC1 cells assessed as cell viability at 10 uM after 48 hrs by CCK8 assay (reference value: 98.6%); format: functional; conditions: ASPC1, 48 h, read-out: Activity
[19] = test system: ASPC1; experiment: Induction of apoptosis in human AsPC1 cells assessed as early apoptotic cells at 1 uM after 72 hrs by Annexin-V-FITC/propidium iodide staining based flow cytometry relative to control; format: functional; procedure, shortened: as §2
[20] = test system: PANC-1; experiment: Antiproliferative activity against human PANC1 cells assessed as cell viability at 8 uM after 24 hrs by CCK8 assay relative to control; format: functional; conditions: PANC-1, 24 h, read-out: Activity
[21] = test system: ASPC1; experiment: Induction of apoptosis in human AsPC1 cells assessed as early apoptotic cells at 10 uM after 72 hrs by Annexin-V-FITC/propidium iodide staining based flow cytometry relative to control; format: functional; procedure, shortened: as §2
[22] = test system: ASPC1; experiment: Antiproliferative activity against human AsPC1 cells assessed as cell viability at 1.25 uM after 72 hrs by CCK8 assay (reference value: 96.9%); format: functional; conditions: ASPC1, 72 h, read-out: Activity
[23] = test system: ASPC1; experiment: Induction of apoptosis in human AsPC1 cells assessed as necrotic cells at 5 uM after 72 hrs by Annexin-V-FITC/propidium iodide staining based flow cytometry relative to control; format: functional; procedure, shortened: as §2
[24] = test system: ASPC1; experiment: Induction of apoptosis in human AsPC1 cells assessed as viable cells at 5 uM after 72 hrs by Annexin-V-FITC/propidium iodide staining based flow cytometry relative to control; format: functional; conditions: ASPC1, 72 h, read-out: Activity; procedure, shortened: as §2
[25] = test system: ASPC1; experiment: Induction of apoptosis in human AsPC1 cells assessed as necrotic cells at 1 uM after 72 hrs by Annexin-V-FITC/propidium iodide staining based flow cytometry relative to control; format: functional; procedure, shortened: as §2
[26] = test system: ASPC1; experiment: Antiproliferative activity against human AsPC1 cells assessed as cell viability at 5 uM after 48 hrs by CCK8 assay (reference value: 98.6%); format: functional; conditions: ASPC1, 48 h, read-out: Activity
[27] = test system: ASPC1; experiment: Induction of apoptosis in human AsPC1 cells after 72 hrs by Annexin-V-FITC/propidium iodide staining based flow cytometry; format: functional, cell-based; procedure, shortened: as §2
[28] = test system: PANC-1; experiment: Antiproliferative activity against human PANC1 cells assessed as cell viability at 2 uM after 24 hrs by CCK8 assay relative to control; format: functional; conditions: PANC-1, 24 h, read-out: Activity
[29] = test system: ASPC1; experiment: Antiproliferative activity against human AsPC1 cells assessed as cell viability at 5 uM after 24 hrs by CCK8 assay relative to control; format: functional; conditions: ASPC1, 24 h, read-out: Activity
[30] = test system: ASPC1; experiment: Antiproliferative activity against human AsPC1 cells assessed as cell viability at 10 uM after 72 hrs by CCK8 assay (reference value: 96.9%); format: functional; conditions: ASPC1, 72 h, read-out: Activity
[31] = test system: ASPC1; experiment: Induction of apoptosis in human AsPC1 cells assessed as late apoptotic cells at 10 uM after 72 hrs by Annexin-V-FITC/propidium iodide staining based flow cytometry relative to control; format: functional; procedure, shortened: as §2
[32] = test system: PANC-1; experiment: Antiproliferative activity against human PANC1 cells assessed as cell viability at 8 uM after 72 hrs by CCK8 assay (reference value: 97.5%); format: functional; conditions: PANC-1, 72 h, read-out: Activity
[33] = test system: ASPC1; experiment: Induction of apoptosis in human AsPC1 cells assessed as viable cells at 10 uM after 72 hrs by Annexin-V-FITC/propidium iodide staining based flow cytometry relative to control; format: functional; conditions: ASPC1, 72 h, read-out: Activity; procedure, shortened: as §2
[34] = test system: PANC-1; experiment: Antiproliferative activity against human PANC1 cells assessed as cell viability at 0.5 uM after 24 hrs by CCK8 assay relative to control; format: functional; conditions: PANC-1, 24 h, read-out: Activity
[35] = test system: PANC-1; experiment: Antiproliferative activity against human PANC1 cells assessed as cell viability at 0.5 uM after 72 hrs by CCK8 assay (reference value: 97.5%); format: functional; conditions: PANC-1, 72 h, read-out: Activity
[36] = test system: ASPC1; experiment: Antiproliferative activity against human AsPC1 cells assessed as cell viability at 5 uM after 72 hrs by CCK8 assay (reference value: 96.9%); format: functional; conditions: ASPC1, 72 h, read-out: Activity
[37] = test system: ASPC1; experiment: Antiproliferative activity against human AsPC1 cells assessed as cell viability at 1.25 uM after 48 hrs by CCK8 assay (reference value: 98.6%); format: functional; conditions: ASPC1, 48 h, read-out: Activity

`CNC(=O)c1ccccc1Nc1nc(Nc2ccc(NS(=O)(=O)c3ccc(OC)cc3)c(C)c2)ncc1Cl` gave an IC50 [1] of 1.78 µM, an IC50 [2] of 10.6 µM and an IC50 [3] of 4.61 µM. It also gave an IC50 [4] of 4.89 µM, an IC50 [5] of 0.03 µM and an IC50 [6] of 2.88 µM.
For `CNC(=O)c1ccccc1Nc1nc(Nc2ccc(NS(=O)(=O)c3ccc(F)cc3)cc2)ncc1Cl`, the viability at 0.5 µM [7] was 53.3%, the IC50 [1] was 3.92 µM and the viability at 8 µM [8] was 21.3%. For the same molecule, the IC50 [2] was 6.92 µM, the Activity [9] was 21.8% and the viability at 1 µM [10] was 43.6%. The IC50 [3] was 2.18 µM, the viability at 2 µM [11] was 36.2% and the Activity [12] was 53.1%. It also gave an Activity [13] of 27.3%, an IC50 [4] of 3.71 µM and an Activity [14] of 0.6%. The viability at 1.25 µM [15] was 90%, the viability at 2 µM [16] was 39.3% and the viability at 10 µM [17] was 52%. For the same molecule, the viability at 10 µM [18] was 47.1%, the Activity [19] was 28.5% and the viability at 8 µM [20] was 42.8%. For the same molecule, the IC50 [5] was 0.53 µM, the Activity [21] was 24.4% and the viability at 1.25 µM [22] was 52%. The Activity [23] was 1.1%, the IC50 [6] was 11.5 µM and the viability at 5 µM [24] was 24%. The Activity [25] was 0.6%, the viability at 5 µM [26] was 76% and the Activity [27] was “Dose-dependent effect”. The viability at 2 µM [28] was 68.8%, the viability at 5 µM [29] was 79.4% and the viability at 10 µM [30] was 23.9%. It also gave an Activity [31] of 62.9%, a viability at 8 µM [32] of 17.2% and a viability at 10 µM [33] of 12.1%. It also gave a viability at 0.5 µM [34] of 71.6%, a viability at 0.5 µM [35] of 45.9% and a viability at 5 µM [36] of 49.1%. For the same molecule, the viability at 1.25 µM [37] was 79.4%.
`CNC(=O)c1ccccc1Nc1nc(Nc2ccc(NS(=O)(=O)c3ccc(OC)cc3)cc2)ncc1Cl` was tested, and the IC50 [1] was 3.49 µM, the IC50 [2] was 24.1 µM and the IC50 [3] was 9.1 µM. The IC50 [4] was 4.28 µM, the IC50 [5] was 1.8 µM and the IC50 [6] was 8.37 µM.
`CNC(=O)c1ccccc1Nc1nc(Nc2ccc(Oc3ccc(NS(C)(=O)=O)cc3)cc2)ncc1Cl` was tested, and the IC50 [1] was 2.75 µM, the IC50 [2] was 14.2 µM and the IC50 [3] was 19.8 µM. It also gave an IC50 [4] of 6.29 µM, an IC50 [5] of 3.61 µM and an IC50 [6] of 16.5 µM.
In the case of `Nc1ccn([C@@H]2O[C@H](CO)[C@@H](O)C2(F)F)c(=O)n1` [GEMCITABINE], the IC50 [1] is reported as 26.8 µM, the IC50 [2] is reported as 20.2 µM and the IC50 [3] is reported as > 10 µM. The IC50 [4] was > 10 µM, the IC50 [5] was 30.4 µM and the IC50 [6] was > 20 µM.
`CNC(=O)c1ccccc1Nc1nc(Nc2ccc(NS(=O)(=O)c3ccc(F)cc3)c(OC)c2)ncc1Cl` was tested, and the IC50 [1] was 6.69 µM, the IC50 [2] was 31.6 µM and the IC50 [3] was 24.6 µM. The IC50 [4] was 12.9 µM, the IC50 [5] was 5.7 µM and the IC50 [6] was 19.7 µM.
